Experimental data as given in publication PMC7125423 (Archives of Pharmacal Research, 2020).
“And” between values parts separate entries of the source, which are not always exact repeats. Equal values may be shown once.

Tests used:
[1] = system: IAV nucleoprotein (NP); assay: Indirect immunofluorescence of viral NP in H1N1-infected MDCK cells; format: cell-based, influenza virus A/Font Monmouth/47(H1N1, FM1); conditions: at MNTD, 8 h after infection, compared to virus group
Procedure, shortened: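 Confluent MDCK monolayers were infected with 100 μL of 100 TCID50 H1N1 for 2 h at 37 °C. Inoculum was removed and test compound was added at its maximum non-toxic dose in DMEM. At 8 h post-infection, cells were fixed in ice-cold acetone/methanol (40:60) for 15 min. Staining used mouse anti-NP monoclonal antibody (1:100 in PBS, 1 h), then Alexa Fluor 488 anti-mouse IgG (1:100, 1 h), with DAPI for nuclei; imaged by fluorescence microscopy.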

[2] = system: MDCK cells; assay: Cell viability assay; format: cell-based, canine; conditions: 24 h, MTT
Procedure, shortened: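 Confluent MDCK cells (grown in DMEM with 10% FBS, penicillin and streptomycin, 5% CO2) were exposed to graded concentrations of test compound for 24 h. Viability was measured by MTT. The maximum non-toxic dose was taken from this assay and then used in the infection assays.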

[3] = system: neuraminidase; format: cell-based, influenza virus A/Font Monmouth/47(H1N1, FM1)
[4] = system: influenza virus A/Font Monmouth/47(H1N1, FM1); format: cell-based
[5] = biological target: influenza H1N1 virus neuraminidase (Influenza A virus, UniProt P03468); assay: Neuraminidase inhibition screening assay; format: biochemical
Sequence of influenza H1N1 virus neuraminidase (P03468 whole entry): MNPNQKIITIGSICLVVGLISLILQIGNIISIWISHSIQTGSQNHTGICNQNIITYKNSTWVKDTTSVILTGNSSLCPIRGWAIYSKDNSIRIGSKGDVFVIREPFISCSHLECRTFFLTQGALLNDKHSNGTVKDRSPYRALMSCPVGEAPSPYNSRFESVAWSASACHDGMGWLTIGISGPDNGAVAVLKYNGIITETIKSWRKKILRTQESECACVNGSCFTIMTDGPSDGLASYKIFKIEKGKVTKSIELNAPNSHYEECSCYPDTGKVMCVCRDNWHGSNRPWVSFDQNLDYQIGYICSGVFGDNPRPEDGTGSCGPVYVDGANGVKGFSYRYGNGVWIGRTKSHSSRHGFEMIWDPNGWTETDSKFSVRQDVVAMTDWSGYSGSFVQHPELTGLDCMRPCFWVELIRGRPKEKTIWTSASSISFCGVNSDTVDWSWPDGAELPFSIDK

[6] = system: TNF-α; assay: Cytokine in lung homogenate of IAV-infected mice; format: in vivo; conditions: day 5 after infection; different doses, except 25 mg/kg/day
Procedure, shortened: (§1)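 Female SPF NIH mice (13–15 g) were infected with mouse-adapted IAV A/Font Monmouth/47 (H1N1, FM1). Controls were normal and placebo (saline, 0.5% Tween 80) groups. On day 5 post-infection, lungs were homogenised and centrifuged (4000×g, 15 min, 4 °C), and supernatants were stored at −80 °C. Cytokines were measured by anti-mouse ELISA kits; n = 10; mean ± SD of 3 separate experiments.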

[7] = Dose safety of curcumin in mice; format: in vivo; conditions: 100 mg/kg/day
[8] = system: influenza A/Font Monmouth/47(H1N1, FM1) virus; set-up: species or system NIH mice; conditions: mouse, in vivo
[9] = system: influenza A/Font Monmouth/47(H1N1, FM1) virus; assay: Survival experiments in IAV-infected mice; format: in vivo, NIH mice; conditions: 100, 50 and 25 mg/kg/day, pre-infection and post-infection, oral gavage, 2 LD50, vs placebo
[10] = system: IFN-γ; assay: Cytokine in lung homogenate of IAV-infected mice; format: in vivo; conditions: day 5 after infection; different doses (100, 50, 25 mg/kg/day)
Procedure, shortened: as §1

[11] = system: IL-6; assay: Cytokine in lung homogenate of IAV-infected mice; format: in vivo; conditions: day 5 after infection; different doses (100, 50, 25 mg/kg/day)
Procedure, shortened: as §1

[12] = IC50, NA activity inhibition assay

| Compound | viral NP localisation (immunofluorescence) [1] | MNTD (maximum non-toxic dose) [2] | decrease of NA activity [3] | neuraminidase activity in cell supernatant [3] | decrease of mRNA expression level of M gene [4] | mRNA expression level of M gene [4] | IC50 [5, 12] | other results |
| --- | --- | --- | --- | --- | --- | --- | --- | --- |
| O=C(/C=C/c1ccc(O)cc1)CC(=O)/C=C/c1ccc(O)cc1 [Bisdemethoxycurcumin] | a strong green fluorescent signal was observed in the cytoplasm | 20 µM | 2.45 fold | 0.40 ± 0.01 mU/mL | about 2.13 fold | 0.47 ± 0.11 µM | 70.1 µM | – |
| COc1cc(/C=C/C(=O)CC(=O)/C=C/c2ccc(O)c(OC)c2)ccc1O [Curcumin-d6] | – | – | – | – | – | – | – | IC50 ([5]; NA activity inhibition assay): 18800 µM |
| [2H]C([2H])([2H])Oc1cc(/C=C/C(=O)CC(=O)/C=C/c2ccc(O)c(OC([2H])([2H])[2H])c2)ccc1O [Curcumin-d6] | – | – | – | – | – | – | – | pIC50 (expt.) ([5]; converted from IC50): 1.73 |
| COc1cc(/C=C/C(=O)CC(=O)/C=C/c2ccc(O)c(OC)c2)ccc1O [Curcumin] | less NP was observed in the cytoplasm | 25 µM | about 2.04 fold | 0.48 ± 0.03 mU/mL | about 5.26 fold | 0.19 ± 0.03 µM | 450 µM | TNF-α level in lung homogenate [6]: significantly attenuated the increases; weight and clinical symptoms (dose safety) [7]: remained stable in weight and showed no significant clinical symptoms; Lung index inhibition [8]: 22.42% and 23.6% and 35.75^** %; Lung pathological change degree [8]: 1.10 ± 0.39 and 0.92 ± 0.47 and 1.02 ± 0.55; average survival time [9]: prolonged the average survival time; death protection rate [9]: promote the death protection rate significantly; IFN-γ level in lung homogenate [10]: significantly attenuated the increases; IL-6 level in lung homogenate [11]: significantly attenuated the increases |
| COc1cc(/C=C/C(O)=C/C(=O)/C=C/c2ccc(O)cc2)ccc1O [Demethoxycurcumin] | – | – | – | – | – | – | 200 µM | – |
| COc1cc(/C=C/C(=O)CC(=O)CCc2ccc(O)c(OC)c2)ccc1O [Dihydrocurcumin] | a strong green fluorescent signal was observed in the cytoplasm | 20 µM | ~1.81 fold | 0.54 ± 0.02 mU/mL | ~1.20 fold | 0.83 ± 0.09 µM | – | IC50 ([5]; NA activity inhibition assay): 219 µM; pIC50 (expt.) ([5]; converted from IC50): 3.66 |
| COc1ccc(/C=C/C(=O)/C=C(O)/C=C/c2ccc(OC)c(OC)c2)cc1OC [Dimethylcurcumin] | – | – | – | – | – | – | 1610 µM | – |
| COc1cc(CCC(=O)CC(O)CCc2ccc(O)c(OC)c2)ccc1O (centres unmarked) [Hexahydrocurcumin] | – | – | – | – | – | – | 33700 µM | IC50 ([5]; pIC50 (expt.), converted from IC50): 33900 µM |
| COc1cc(CCC(O)CC(O)CCc2ccc(O)c(OC)c2)ccc1O (centres unmarked) [Octahydrocurcumin] | – | – | – | – | – | – | 1530 µM | – |
| CCC(CC)O[C@@H]1C=C(C(=O)O)C[C@H](N)[C@H]1NC(C)=O [Oseltamivir carboxylate, reference compound] | – | – | – | – | about 11.11 fold | – | – | – |
| NC(=O)c1ncn([C@@H]2O[C@H](CO)[C@@H](O)[C@H]2O)n1 [Ribavirin, reference compound] | – | – | – | – | – | – | – | Lung index [8]: 0.94 ± 0.29; Lung index inhibition [8]: 43%; Lung pathological change degree [8]: 0.87 ± 0.52 |
| COc1cc(CCC(=O)CC(=O)CCc2ccc(O)c(OC)c2)ccc1O [Tetrahydrocurcumin] | – | – | – | – | – | – | 203 µM | – |
| Tetramethylcurcumin | less NP was observed in the cytoplasm | 15 µM | 2.65 fold | 0.37 ± 0.06 mU/mL | about 3.85 fold | 0.26 ± 0.07 µM | – | IC50 ([5]; NA activity inhibition assay): 226 µM; pIC50 (expt.) ([5]; converted from IC50): 3.65 |
